# STEP block – STEP (human) phosphatase inhibition. recombinant STEP, OMFP fluorogenic substrate, fluorescence. inhibition, % at 20 µM. AID 588621. actives 0.25% (n = 360,000);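 active = inhibition at 20 µM, scaled per plate between control wells, above about 37%, limit read from the data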;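 note: 0% = DMSO with enzyme and substrate and 100% = substrate only without enzyme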
# Target sequence (P54829 whole entry, looked up): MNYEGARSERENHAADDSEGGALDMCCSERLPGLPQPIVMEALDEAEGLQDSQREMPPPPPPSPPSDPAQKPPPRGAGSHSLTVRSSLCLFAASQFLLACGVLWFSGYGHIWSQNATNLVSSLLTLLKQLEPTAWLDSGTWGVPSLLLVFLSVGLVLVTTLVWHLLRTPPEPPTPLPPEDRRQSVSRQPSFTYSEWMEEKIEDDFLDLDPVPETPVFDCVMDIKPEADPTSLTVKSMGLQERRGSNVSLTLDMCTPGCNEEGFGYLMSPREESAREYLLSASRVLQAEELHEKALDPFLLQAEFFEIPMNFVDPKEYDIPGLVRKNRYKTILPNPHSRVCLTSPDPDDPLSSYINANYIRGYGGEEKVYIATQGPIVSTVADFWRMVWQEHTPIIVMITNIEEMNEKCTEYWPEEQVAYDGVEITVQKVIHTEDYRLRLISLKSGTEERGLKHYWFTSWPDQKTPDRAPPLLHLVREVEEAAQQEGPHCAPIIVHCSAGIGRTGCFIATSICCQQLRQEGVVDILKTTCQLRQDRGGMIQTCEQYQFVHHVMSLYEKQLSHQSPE
#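 Measure: Control-normalized % inhibition with plate pattern correction | Test system: STEP phosphatase, cell-free reaction | Medium: pH 6.0 Bis-Tris with DTT and Tween 20 | Technique: Fluorescence, 480/540 nm | Times: Reaction 20 min, ambient temperature | Doses: Single compound dose of 20 µM, 1% DMSO final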
# NadD block – inhibitors of Staphylococcus aureus NadD. purified NadD enzyme, colorimetric absorbance read-out. actives 0.78% (n = 360,000). inhibition, % at 20 µM; in the data active = inhibition above about 26%
# Scp-1 inhibitor – inhibitors of human Scp-1 phosphatase; Q9GZU7; Recombinant Scp1, phosphopeptide, malachite green phosphate absorbance; inhibition, % at 20 µM; actives 0.88% (n = 340,000);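 active = inhibition above about 50% at 20 µM, limit read from the data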;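 note: plate controls were DMSO wells with enzyme for no effect and wells lacking enzyme for full effect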
#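 assay system = SCP-1 phosphatase catalytic domain, residues 76-261 | buffer or medium = 50 mM Tris acetate pH 5.5, 0.005% Tween-20, 10 mM MgCl2 | incubation = enzyme reaction 45 min at room temperature, colour 5 min, stabilisation 30 min | signal = Phosphate-binding colour reagent, absorbance read at 630 nm | measure = % inhibition at 20 µM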
# rCAG binder – binds r(CAG) RNA repeats. inhibition, % at 3 µM. AID 651821. r(CAG) RNA repeat, TO-PRO-1 dye displacement fluorescence. actives 1.3% (n = 370,000);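 active = inhibition above the plate cutoff, the mean of all test compounds on that plate plus 3 SD, cut at about 35% in these data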;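 note: 0% = DMSO alone and 100% = 100 µM mitoxantrone as full dye displacement; higher means more dye released from RNA so lower well fluorescence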
# LMPTP inh – LMPTP (human) inhibition | P24666 | recombinant LMPTP-A, OMFP fluorogenic substrate, fluorescence intensity | inhibition, % at 20 µM | actives 0.22% (n = 360,000) | AID 651560;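 active = compounds that cut the enzyme signal by at least half of the control window in the single-dose screen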;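 note: plate controls were DMSO wells with enzyme plus substrate for no effect and substrate without enzyme for full effect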
# Target sequence (P24666 whole entry, looked up): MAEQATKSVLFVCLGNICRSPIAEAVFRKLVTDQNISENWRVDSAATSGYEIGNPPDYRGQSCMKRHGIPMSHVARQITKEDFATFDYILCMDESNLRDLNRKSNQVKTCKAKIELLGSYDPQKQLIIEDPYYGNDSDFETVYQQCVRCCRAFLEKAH
#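 Assay system: LMPTP-A enzyme. Input: 0.625 nM LMPTP-A final. Probe or stimulus: 400 µM OMFP. Compound dosing: single 20 µM dose. Schedule: 50 min dark incubation at room temperature. Detection: fluorescence intensity of OMFP turnover product. Read-out: percent inhibition versus substrate-only and uninhibited controls. Benchmarks: no-enzyme low control, uninhibited high control.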
# rCAG binder conf – r(CAG) RNA repeat binding, confirmation; shares compounds with rCAG binder; TO-PRO-1 dye displacement fluorescence; inhibition, % at 3 µM; actives 70% (n = 4,300);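 active = inhibition above a per-plate cutoff, the mean inhibition of sample wells plus 3 SD, cut at about 35% in these data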;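 note: loss of TO-PRO-1 fluorescence as compound displaces dye from 1x1 AA loop RNA; 0% = DMSO only wells and 100% = 100 µM mitoxantrone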
# DNA CAG counter – DNA CAG dye complex inhibition counter-screen | shares compounds with rCAG binder | d(CAG) DNA oligo TO-PRO-1 dye displacement, fluorescence | inhibition, % at 3 µM | actives 94% (n = 4,300);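 active = inhibition above its plate's cutoff, the mean test-well inhibition plus 3 SD, cut at about 4.8% in these data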;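 note: 0% = DNA dye mix with DMSO and 100% = 100 µM mitoxantrone; hits displace the dye from DNA and so lower well fluorescence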
# dCAG dye DR – counter-screen for rCAG binders: inhibitors of DNA CAG TO-PRO-1 complex | shares compounds with rCAG binder | DNA CAG/GTC duplex TO-PRO-1 dye displacement fluorescence | IC50, µM | actives 20% (n = 250) | AID 686960; in the data active = IC50 below about 10 µM
# Numbers without * were called inactive; i = inactive; nt = no result shown. Shown are actives, neighbours in structure and some others; about 2.6% of the full set was active somewhere.
SMILES,STEP block,NadD block,Scp-1 inhibitor,rCAG binder,LMPTP inh,rCAG binder conf,DNA CAG counter,others
CCOC(=O)C1=C(C)N=c2s/c(=C\c3ccc(OCC(=O)O)cc3)c(=O)n2C1c1ccc(OC(C)C)cc1 (centres undefined),14,27,7,64*,1,85*,55*,
Cc1ccc(Sc2ccc(S(=O)(=O)Nc3ccc(C(=O)O)cc3)cc2)cc1C,-2,15,-8,49*,1,43*,13*,
Nc1[nH]c(C(=O)c2ccc(Cl)cc2)c(-c2ccc(Br)cc2)c1C(=O)NCc1ccc(Cl)cc1Cl,nt,nt,nt,8,nt,nt,nt,
CCN(CC)C(=O)CC[C@@H]1CC[C@]2(CCCN(Cc3ccccc3)C2)O1,nt,nt,nt,2,nt,nt,nt,
CC(C)N=c1scc(-c2ccco2)n1/N=C/c1ccc(O)c(O)c1,-3,2,-4,20,2,nt,nt,
CCCNC(=O)Cn1c(=O)/c(=C/c2ccc(-c3cccc([N+](=O)[O-])c3)o2)s/c1=C\C(=O)C(C)(C)C,-25,18,-8,15,2,nt,nt,
Cc1ccc(OCc2nnc(SCC(=O)Nc3cccc4ccccc34)n2Cc2ccco2)cc1,nt,nt,nt,5,nt,nt,nt,
O=C(O)COc1ccc(Br)cc1/C=C1/SC(=O)N(CC(=O)N2CCCC2)C1=O,0,0,-2,20,1,nt,nt,
Cc1ccc(/C=C/C(=O)NC(=S)Nc2ccc(S(=O)(=O)Nc3cc(C)on3)cc2)cc1,-3,7,-9,80*,0,77*,46*,
CC1CCN(C(=O)c2cc(-c3ccco3)on2)CC1,-2,0,-5,9,-1,nt,nt,
O=[N+]([O-])c1cc(/C=N\Nc2nc(-c3ccccc3)cs2)ccc1O,2,28,-5,66*,0,54*,23*,
O=S(=O)(N=C(NS(=O)(=O)c1ccc(Cl)cc1)c1ccccc1)c1ccc(Cl)cc1,1,1,3,55*,0,50*,13*,
O=c1cc(-c2ccccc2)oc2c1ccc1ccccc12,nt,nt,nt,12,nt,nt,nt,
Oc1ccc(-c2cc(-c3ccc(O)cc3)nc(-c3ccccc3)n2)cc1,-5,2,-12,65*,3,51*,26*,dCAG dye DR=i
CCCC[C@H](C(=O)N(C)c1ccccc1)[C@@H](O)c1ccc(C(C)=O)cc1,nt,nt,nt,-4,nt,nt,nt,
COC(=O)c1cc2c(c3c4cc(C)ccc4n(S(=O)(=O)c4ccc(OC)cc4)c13)C(=O)N(C)C2,nt,nt,nt,13,nt,nt,nt,
CCCCCCCCCCCCN1[C@@H](CC(=O)O)c2cc(F)ccc2S1(=O)=O,0,17,-12,76*,3,68*,24*,
Cc1cccc(CC(=O)Nc2cc(=O)n(C)c(=O)n2C)c1,10,6,-5,-1,-1,nt,nt,
COC(=O)[C@]12C[C@H](CC(=O)NCc3ccc(C)o3)C(=O)N(Cc3ccc(Cl)cc3Cl)C1=C[C@H](C(C)(C)C)O[C@@H]2C,nt,nt,nt,1,nt,nt,nt,
CCc1ccc(N=C2NC(=O)/C(=C/c3cc(Br)c(OCC(=O)O)c(OC)c3)S2)cc1,97*,24,28,57*,59*,56*,19*,
NCc1csc(NC(=O)Nc2cccc(Cl)c2)n1,1,5,nt,35*,-2,10,8.4*,
O=C(CCc1ccccc1-c1ccccc1CCNC(=O)c1ccc(F)c(F)c1)NCc1ccccc1,nt,nt,nt,-1,nt,nt,nt,
O=C(Cn1ncc(Cl)c(Cl)c1=O)NC1CCCCC1,5,7,-5,3,-1,nt,nt,
O=C1CC(c2ccc(O)cc2)Oc2cc(O)cc(O)c21 (centres undefined),-2,6,-11,5,0,nt,nt,
COc1cc(/C=C/c2ccc3cccc([N+](=O)[O-])c3n2)ccc1OCC(=O)O,6,11,49,48*,-1,47*,13*,
SMILES,STEP block,NadD block,Scp-1 inhibitor,rCAG binder,LMPTP inh,rCAG binder conf,DNA CAG counter,others
C=CCOc1c(OC)cc(/C=N/Nc2cccc(C(=O)O)c2)c(Br)c1Br,9,10,42,51*,9,70*,31*,dCAG dye DR=8.3*
COc1ccc(-c2csc(NC(=O)CSc3nc4ccccc4c(=O)[nH]3)n2)cc1,-1,19,1,38*,6,57*,22*,
Cc1ccc(C)c2c1[nH]c1ccc([N+](=O)[O-])cc12,-1,-11,-12,40*,2,30,14*,
O=S(=O)(Nc1ccc(N=Nc2ccc(O)c3ccccc23)cc1)c1ccccc1,-3,26,-12,67*,9,65*,32*,
CCCCc1ccc(S(=O)(=O)NC(=O)C2(C)CCN2C(=O)C/C=C/c2ccccc2)cc1 (centres undefined),-3,-2,nt,58*,-1,55*,18*,
O=C(Cc1ccc(Cl)cc1)Nc1cccc(S(=O)(=O)Nc2ccccc2F)c1,-3,-7,-15,30,2,nt,nt,
Nn1c(SCC(=O)Nc2nccs2)nnc1-c1cc(-c2ccccc2)n[nH]1,nt,nt,nt,3,nt,nt,nt,
O=C(O)c1ccc(NS(=O)(=O)c2cccc(C(=O)Nc3ccc(Br)cc3)c2)cc1,-4,-2,-18,13,1,nt,nt,
CCOc1ccc2nc(SCC(=O)NC(=O)NCc3ccco3)sc2c1,-1,7,-7,5,4,nt,nt,
CCOc1cc(/C=C2/SC(=S)N(Cc3ccccc3)C2=O)ccc1O,-2,-7,-6,37*,3,42*,24*,
O=C(NC1CCCCN(Cc2ccc(Cl)cc2)C1=O)c1c(F)cccc1F (centres undefined),nt,nt,nt,0,nt,nt,nt,
COc1ccc(-c2csc(NC(=O)c3ccc(S(=O)(=O)N4CCc5ccccc5C4)cc3)n2)cc1,-2,17,-12,6,1,nt,nt,
Cc1[nH]c2ccccc2c1/C=N/Nc1ccc([N+](=O)[O-])cc1,2,5,1,56*,8,32,21*,
Cc1oc(-c2ccccc2)cc1C(=O)Nc1cccc(/C=C/C(=O)O)c1,-2,1,-1,47*,0,39*,9.0*,
CCc1nnc(NS(=O)(=O)c2ccc(NC(=O)c3cccc(Br)c3)cc2)s1,-1,1,-10,73*,1,53*,19*,
COc1ccccc1/C=C1\SC(=S)N(CCC(=O)N2CCN(C)CC2)C1=O,2,-6,4,2,-1,nt,nt,
